Laboratory results published in ChEMBL document CHEMBL1649091, “Flavonoids with an oligopolysulfated moiety: a new class of anticoagulant agents” (J Med Chem, 2011).
The source made the active and inactive calls. The rule behind the calls is not given here.

Experiments:
[1] = target: T1, Coagulation factor X/antithrombin III (Homo sapiens) (UniProt P01008+P00742); experiment: Inhibition of human antithrombin 3/factor 10a assessed as 25 x 10^-6M CBS31.39 substrate hydrolysis at 2 x 10^-3M; assay type: protein-complex assay
[2] = target: T1, Coagulation factor X/antithrombin III (Homo sapiens); experiment: Inhibition of human antithrombin 3/factor 10a assessed as 125 x 10^-6M CBS31.39 substrate hydrolysis at 1 x 10^-3M; assay type: protein-complex assay
[3] = test system: Mus musculus; experiment: Anticoagulant activity in mouse assessed as increase in activated partial prothrombin time at 150 umol/kg, ip relative to control; assay type: functional
In short: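 Adult male CD1 mice (30-35 g) given compound in saline ip at 150 µmol/kg, fasted on the day. Citrated portal vein blood taken at 30, 60 and 120 min. APTT measured in platelet-poor plasma. Expressed as ratio to saline-treated mice, mean ± SEM of three experiments.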

[4] = test system: Mus musculus; experiment: Hepatotoxicity in mouse liver assessed as change in plasma GOT/GPT level at 150 umol/kg, ip; assay type: toxicity, organism-based; conditions: in vivo
In short: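 Male CD1 mice (30-35 g), compound in saline ip at 150 µmol/kg. Portal vein citrated blood taken at 30, 60 and 120 min. GOT and GPT (U/L) measured in platelet-poor plasma on an automated chemistry analyzer. Four independent experiments, mean ± SEM.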

[5] = target: T1, Coagulation factor X/antithrombin III (Homo sapiens); experiment: Inhibition of human antithrombin 3/factor 10a assessed as 25 x 10^-6M CBS31.39 substrate hydrolysis at 0.5 x 10^-3M; assay type: protein-complex assay
[6] = Stability of the compound in human plasma assessed as compound remaining after 3 hrs; assay type: ADME, cell-free; conditions: read-out: Activity
In short: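 Compound at 25 µM final in human plasma diluted 1:1 with PBS pH 7.4, shaken at 37 °C for 180 min. Time-zero and 180-min samples quenched with TBA buffer and cold acetonitrile, then centrifuged. Supernatant dried, redissolved and analysed by HPLC. Three independent samples per time point.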

[7] = test system: Blood; experiment: Anticoagulant activity in human whole blood assessed as alpha angle at 1.25 x 10^-4M by thromboelastography in presence of intrinsic activators; assay type: functional
In short: (§1)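 Citrated whole blood from healthy donors (1:9 citrate), run within 5 h on a ROTEM analyzer. Compound in saline diluted 1:16 into blood to the final concentration stated; saline control. Intrinsic (InTEM) or extrinsic (ExTEM) activator added. Clot monitored at 37 °C in an oscillating cup-and-pin system for up to 60 min, giving R, K, angle and MA.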

[8] = target: Coagulation factor X (Homo sapiens) (UniProt P00742); experiment: Inhibition of human factor 10a assessed as 25 x 10^-6M chromogenic TH substrate hydrolysis at 2 x 10^-3M
In short: (§2)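 Direct FXa test, with buffer in place of ATIII: compound in water in 50 mM Tris/HCl pH 8.3, 227 mM NaCl, 0.1% BSA, 10 min at 37 °C. Human FXa (0.5 U/mL final) added for 10 min, then CBS 31.39 (25 or 125 × 10^-6 M). Read at 405 nm every 12 s for 20 min. Percent inhibition from initial slope against water control, Michaelis-Menten fit.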

[9] = test system: Blood; experiment: Anticoagulant activity in human whole blood assessed as maximum amplitude at 1.25 x 10^-4M by thromboelastography in presence of extrinsic activators; assay type: functional; in short: as §1
[10] = target: T1, Coagulation factor X/antithrombin III (Homo sapiens); experiment: Inhibition of human antithrombin 3/factor 10a assessed as 125 x 10^-6M CBS31.39 substrate hydrolysis at 2 x 10^-3M; assay type: protein-complex assay
[11] = target: Coagulation factor X (Homo sapiens) (UniProt P00742); experiment: Inhibition of human factor 10a assessed as 25 x 10^-6M chromogenic TH substrate hydrolysis at 0.5 x 10^-3M; in short: as §2
[12] = target: Coagulation factor X (Homo sapiens) (UniProt P00742); experiment: Inhibition of human factor 10a assessed as 125 x 10^-6M chromogenic TH substrate hydrolysis at 1 x 10^-3M; in short: as §2
[13] = target: Coagulation factor X (Homo sapiens) (UniProt P00742); experiment: Inhibition of human factor 10a assessed as 125 x 10^-6M chromogenic TH substrate hydrolysis at 0.5 x 10^-3M; in short: as §2
[14] = target: T1, Coagulation factor X/antithrombin III (Homo sapiens); experiment: Inhibition of human antithrombin 3/factor 10a assessed as 125 x 10^-6M CBS31.39 substrate hydrolysis at 0.5 x 10^-3M; assay type: protein-complex assay
[15] = test system: Blood; experiment: Anticoagulant activity in human whole blood assessed as clotting time at 1.25 x 10^-4M by thromboelastography in presence of extrinsic activators; assay type: functional; in short: as §1
[16] = Antiplatelet activity against collagen EPI-induced human platelet aggregation assessed as closure time at 1.25 x 10^-4M; assay type: functional
In short: (§3)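 Compound solution added to citrated human whole blood (125 µL into 1875 µL) to the final concentration stated, then run on a PFA-100 in collagen/ADP and collagen/epinephrine cartridges. Closure time is the time until platelets occlude the membrane aperture, in seconds. Mean ± SEM of three independent experiments.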

[17] = target: Prothrombin (Homo sapiens) (UniProt P00734); experiment: Inhibition of human thrombin
In short: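 Direct thrombin assay without ATIII: compound in water in 50 mM Tris/HCl pH 8.3, 227 mM NaCl, 0.1% BSA, 10 min at 37 °C. Human thrombin (0.06 U/mL final) added for 10 min, then Chromozym TH (178 × 10^-6 M). Read at 405 nm every 12 s for 20 min. Percent inhibition from initial slope against water control. Duplicates on ≥3 days.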

[18] = test system: Blood; experiment: Anticoagulant activity in human whole blood assessed as clotting time at 1.25 x 10^-4M by thromboelastography in presence of intrinsic activators; assay type: functional; in short: as §1
[19] = Antiplatelet activity against collagen ADP-induced human platelet aggregation assessed as closure time at 1.25 x 10^-4M; assay type: functional; in short: as §3
[20] = Anticoagulant activity in human plasma assessed as concentration required to double activated partial prothrombin time; assay type: functional
In short: (§4)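 Citrated pooled normal human plasma mixed 1:1 with compound in water (final 5 × 10-3 to 0.05 × 10^-3 M) and held 2 min at 37 °C. APTT: reagent added, 6 min at 37 °C, then 25 mmol/L CaCl2. PT: prewarmed PT reagent. TT: prewarmed thrombin (100 U/mL). Clotting read on a coagulometer, duplicate, three days (n = 6). Doubling concentration taken from linear regression of each concentration-response curve.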

[21] = test system: Blood; experiment: Anticoagulant activity in human whole blood assessed as clotting formation time at 1.25 x 10^-4M by thromboelastography in presence of extrinsic activators; assay type: functional; in short: as §1
[22] = target: Coagulation factor X (Homo sapiens) (UniProt P00742); experiment: Inhibition of human factor 10a assessed as 25 x 10^-6M chromogenic TH substrate hydrolysis at 1 x 10^-3M; in short: as §2
[23] = target: T1, Coagulation factor X/antithrombin III (Homo sapiens); experiment: Inhibition of human antithrombin 3/factor 10a assessed as 25 x 10^-6M CBS31.39 substrate hydrolysis at 1 x 10^-3M; assay type: protein-complex assay
[24] = test system: Blood; experiment: Anticoagulant activity in human whole blood assessed as maximum amplitude at 1.25 x 10^-4M by thromboelastography in presence of intrinsic activators; assay type: functional; in short: as §1
[25] = Anticoagulant activity in human plasma assessed as concentration required to double thrombin time; assay type: functional; in short: as §4
[26] = test system: Blood; experiment: Anticoagulant activity in human whole blood assessed as clotting formation time at 1.25 x 10^-4M by thromboelastography in presence of intrinsic activators; assay type: functional; in short: as §1
[27] = target: Coagulation factor X (Homo sapiens) (UniProt P00742); experiment: Inhibition of human factor 10a assessed as 125 x 10^-6M chromogenic TH substrate hydrolysis at 2 x 10^-3M; in short: as §2
[28] = Anticoagulant activity in human plasma assessed as concentration required to double prothrombin time; assay type: functional; in short: as §4
[29] = test system: Blood; experiment: Anticoagulant activity in human whole blood assessed as alpha angle at 1.25 x 10^-4M by thromboelastography in presence of extrinsic activators; assay type: functional; in short: as §1

Sequence of Coagulation factor X (Homo sapiens) (P00742 41-179 limits assumed): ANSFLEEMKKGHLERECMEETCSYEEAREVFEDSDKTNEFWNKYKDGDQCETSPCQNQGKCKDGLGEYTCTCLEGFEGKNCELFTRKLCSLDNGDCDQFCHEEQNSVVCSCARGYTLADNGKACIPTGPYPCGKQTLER
Sequence of Coagulation factor X (Homo sapiens) (P00742 235-488 limits assumed): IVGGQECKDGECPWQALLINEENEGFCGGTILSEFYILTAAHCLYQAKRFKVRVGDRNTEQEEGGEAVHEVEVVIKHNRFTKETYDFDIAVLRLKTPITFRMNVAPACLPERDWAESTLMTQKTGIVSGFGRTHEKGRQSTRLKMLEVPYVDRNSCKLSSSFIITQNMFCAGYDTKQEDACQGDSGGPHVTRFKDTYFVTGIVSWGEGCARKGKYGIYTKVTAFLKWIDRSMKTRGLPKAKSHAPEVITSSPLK

With `C[C@H]1O[C@@H](OC[C@@H]2O[C@H](Oc3c(-c4ccc(OS(=O)(=O)O)c(OS(=O)(=O)O)c4)oc4cc(OS(=O)(=O)O)cc(OS(=O)(=O)O)c4c3=O)[C@@H](OS(=O)(=O)O)[C@H](OS(=O)(=O)O)[C@H]2OS(=O)(=O)O)[C@@H](OS(=O)(=O)O)[C@@H](OS(=O)(=O)O)[C@@H]1OS(=O)(=O)O` the inhibition [1] was 31.4%, the inhibition [2] was 20.7% and the “fold change (FC)” value [3] was 1.5. For the same compound, the Activity [4] was “Non-toxic”, the inhibition [5] was 29.3% and the remaining at 3 h [6] was 95%. The Activity [7] was 61 degree, the inhibition [8] was 40% and the Activity [9] was 46 mm. For the same compound, the inhibition [10] was 33.1%, the inhibition [11] was “inactive” and the inhibition [12] was 32%. The inhibition [13] was 22.4%, the inhibition [14] was “inactive” and the Time [15] was 120 s. For the same compound, the Time [16] was 244 s, the inhibition [17] was “inactive” and the Time [18] was 261 s. For the same compound, the Time [19] was 189 s, the 2aPTT [20] was 66 µM and the Time [21] was 257 s. For the same compound, the inhibition [22] was 30.9%, the inhibition [23] was 30.5% and the Activity [24] was 48 mm. The Activity [25] was 877 µM, the Time [26] was 176 s and the inhibition [27] was 42.7%. The 2PT [28] was 649 µM and the Activity [29] was 51 degree.
